From ChEMBL document CHEMBL3856185, “Discovery of a sulfamate-based steroid sulfatase inhibitor with intrinsic selective estrogen receptor modulator properties” (Eur J Med Chem, 2016)

Experiments:
[1] = target: T1, Estrogen receptor (Homo sapiens, UniProt P03372); assay: Agonist activity at ERalpha in estrogen-sensitive human T47D cells assessed as cell proliferation at 0.1 uM after 7 days by MTS assay; assay type: cell-based; settings: 168 h
T1 sequence (P03372 whole entry): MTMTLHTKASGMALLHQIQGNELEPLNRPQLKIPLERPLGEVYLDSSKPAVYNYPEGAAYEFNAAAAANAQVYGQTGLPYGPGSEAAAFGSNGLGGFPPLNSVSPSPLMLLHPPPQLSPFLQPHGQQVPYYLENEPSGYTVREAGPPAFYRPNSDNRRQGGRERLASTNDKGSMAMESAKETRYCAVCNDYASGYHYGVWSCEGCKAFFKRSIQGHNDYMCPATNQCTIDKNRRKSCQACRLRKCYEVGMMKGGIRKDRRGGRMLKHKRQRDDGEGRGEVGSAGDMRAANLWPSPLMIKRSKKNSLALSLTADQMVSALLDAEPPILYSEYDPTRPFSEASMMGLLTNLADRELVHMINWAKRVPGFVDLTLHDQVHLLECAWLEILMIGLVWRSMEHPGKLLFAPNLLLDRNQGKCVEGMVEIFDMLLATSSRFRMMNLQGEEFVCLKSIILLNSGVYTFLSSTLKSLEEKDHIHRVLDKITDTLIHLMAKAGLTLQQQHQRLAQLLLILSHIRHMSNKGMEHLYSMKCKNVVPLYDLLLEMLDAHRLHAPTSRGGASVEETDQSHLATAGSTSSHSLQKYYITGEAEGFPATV
Procedure, shortened: (§1)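 Seeded 3000 cells/well, 48 h attachment. Compounds diluted from DMSO (final ≤0.1%) in medium, renewed every 2 days for 7 days. Proliferation read by MTS, 4 h at 37 °C, absorbance 490 nm. Control (medium + DMSO) set to 100%. Mean ± SD of triplicates.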

[2] = target: T1, Estrogen receptor; assay: Agonist activity at ERalpha in estrogen-sensitive human T47D cells assessed as cell proliferation at 0.01 uM after 7 days by MTS assay; assay type: cell-based; settings: 168 h; procedure, shortened: as §1
[3] = target: T1, Estrogen receptor; assay: Agonist activity at ERalpha in estrogen-sensitive human T47D cells assessed as cell proliferation at 1 uM after 7 days by MTS assay; assay type: cell-based; settings: 168 h; procedure, shortened: as §1
[4] = target: T2, Estrogen receptor (Homo sapiens) (UniProt P03372); assay: Antiestrogenic activity at ERalpha in estrogen-sensitive human T47D cells assessed as blockage of E2 stimulated cell proliferation at 5 uM after 7 days in presence of E2 by MTS assay; assay type: cell-based
T2 sequence (whole entry): T1 sequence (P03372 whole entry)
Procedure, shortened: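 Estrogen-deprived T-47D cells (RPMI, insulin 50 ng/mL, 5% charcoal-stripped FBS) seeded at 3000 cells/well, attached 48 h. Then treated 7 days with compound plus E2 (0.1 nM), medium renewed every 2 days. DMSO final ≤0.1%. MTS added 4 h, A490. Control (medium + DMSO) = 100%. Mean ± SD of triplicates.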

[5] = Cytotoxicity against human Saos2 cells assessed as reduction in cell proliferation at 5 to 10 uM after 7 days by MTS assay; assay type: toxicity, cell-based; settings: saos-2, 168 h
Procedure, shortened: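 Saos-2 cells in phenol-red-free McCoy's 5A with 10% charcoal-stripped FBS. Seeded 3000 cells/well, treated after 24 h with compounds from 1 nM to 10 µM (DMSO ≤0.1% final), renewed every 2 days for 7 days. MTS 2 h at 37 °C, absorbance 490 nm. Control (medium + DMSO) = 100%. Mean ± SD of triplicates.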

[6] = Cytotoxicity against estrogen-sensitive human T47D cells assessed as reduction in cell proliferation at 0.01 to 1 uM after 7 days by MTS assay; assay type: toxicity, cell-based; settings: 168 h; procedure, shortened: as §1
[7] = Cytotoxicity against estrogen-sensitive human T47D cells assessed as reduction in cell proliferation at 5 uM after 7 days by MTS assay; assay type: toxicity, cell-based; settings: 168 h; procedure, shortened: as §1
[8] = target: T3, Steryl-sulfatase (Homo sapiens, UniProt P08842); assay: Inhibition of steroid sulfatase (unknown origin) expressed in HEK293 cells assessed as reduction in transformation of [3H]-E1S to E1 after 2 hrs by liquid scintillation counting; assay type: cell-based
T3 sequence (P08842 whole entry): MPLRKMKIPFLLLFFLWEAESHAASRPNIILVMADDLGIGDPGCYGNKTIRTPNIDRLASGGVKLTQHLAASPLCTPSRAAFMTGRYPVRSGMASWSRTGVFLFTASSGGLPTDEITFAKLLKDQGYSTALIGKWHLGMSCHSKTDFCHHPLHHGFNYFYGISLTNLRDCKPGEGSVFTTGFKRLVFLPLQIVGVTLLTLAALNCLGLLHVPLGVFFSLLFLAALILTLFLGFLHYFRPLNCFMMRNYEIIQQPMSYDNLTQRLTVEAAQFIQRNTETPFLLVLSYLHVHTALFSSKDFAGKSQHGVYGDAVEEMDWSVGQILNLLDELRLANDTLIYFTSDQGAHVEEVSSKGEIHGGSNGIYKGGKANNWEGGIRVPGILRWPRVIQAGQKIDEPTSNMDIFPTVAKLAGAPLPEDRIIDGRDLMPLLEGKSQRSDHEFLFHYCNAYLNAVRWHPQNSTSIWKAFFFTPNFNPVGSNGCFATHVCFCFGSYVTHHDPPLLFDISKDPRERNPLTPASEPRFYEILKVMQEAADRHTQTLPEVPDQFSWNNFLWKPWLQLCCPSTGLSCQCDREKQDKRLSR
Procedure, shortened: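 Homogenate of STS-overexpressing HEK-293 cells (lysed by 5 freeze (−80 °C)/thaw (4 °C) cycles) incubated 2 h at 37 °C with inhibitors 0.01–1 µM and [3H]-E1S 9 nM adjusted to 1 µM with E1S, in Tris-acetate pH 7.4 with 5 mM EDTA, 10% glycerol. Xylene extraction separated E1 from E1S; scintillation counting; % inhibition vs no-inhibitor control; IC50 from curve; triplicates, mean ± SD.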

Row | Activity [4] | Structure (SMILES) | Activity [1] | Activity [2] | Activity [3] | Activity [5] | Activity [6] | Activity [7] | IC50 [8]
1 | – | O=C(c1ccc(CN(Cc2ccc(OCCCN3CCCCC3)cc2)Cc2ccccn2)cc1)N1CCc2ccc(O)cc2C1 | 104.5% | 105.9% | 60.7% | – | – | – | –
2 | – | O=C(c1ccc(CN(Cc2ccco2)Cc2ccccc2OCCCN2CCCCC2)cc1)N1CCc2ccc(O)cc2C1 | 105.9% | 96.8% | 0% | – | – | – | –
3 | 84% | Cc1ccc(CN(Cc2ccc(C(=O)N3CCc4ccc(O)cc4C3)cc2)Cc2ccco2)s1 | 103.2% | 97.1% | 96.8% | Toxic | Non-Toxic | – | –
4 | – | O=C(c1ccc(CN(CCN2CCOCC2)Cc2ccco2)cc1)N1CCc2ccc(O)cc2C1 | 105.9% | 108.2% | 118.8% | – | – | – | –
5 | – | O=C(c1ccc(CN(Cc2ccc(O)cc2)Cc2ccco2)cc1)N1CCc2ccc(O)cc2C1 | 138% | 108.2% | 200.3% | – | – | – | –
6 | – | O=C(c1ccc(CN(Cc2ccccn2)Cc2ccccc2OCCCN2CCCCC2)cc1)N1CCc2ccc(O)cc2C1 | 99.8% | 102.8% | 37.1% | – | – | – | –
7 | – | O=C(c1ccc(CN(Cc2ccccn2)Cc2ccco2)cc1)N1CCc2ccc(O)cc2C1 | 103.2% | 104.1% | 103.5% | – | Non-Toxic | – | –
8 | – | O=C(c1ccc(CN(CCCn2ccnc2)Cc2ccco2)cc1)N1CCc2ccc(O)cc2C1 | 98.5% | 94.9% | 114.6% | – | – | – | –
9 | – | Cc1ccc(CN(Cc2ccc(C(=O)N3CCc4ccc(OS(N)(=O)=O)cc4C3)cc2)Cc2ccco2)s1 | – | – | – | Toxic | – | Toxic | 8.9 nM
10 | – | COc1ccc(CN(Cc2ccc(C(=O)N3CCc4ccc(O)cc4C3)cc2)Cc2ccccn2)cc1 | 104.6% | 105.6% | 100.9% | – | Non-Toxic | Toxic | –
11 | – | COc1cc2c(cc1OS(N)(=O)=O)CC[C@@H]1[C@@H]2CC[C@@]2(C)[C@H]1CC[C@@]2(O)Cc1ccccc1 | – | – | – | – | – | – | 0.05 nM
12 | – | O=C(c1ccc(CN(Cc2ccc(OCCCN3CCCCC3)cc2)Cc2ccco2)cc1)N1CCc2ccc(O)cc2C1 | 119.7% | 95.6% | 133.7% | – | – | – | –
13 | – | Cc1ccc(CN(Cc2ccc(C(=O)N3CCc4ccc(O)cc4C3)cc2)Cc2ccccn2)s1 | 105.4% | 100.6% | 78.9% | – | – | – | –
14 | – | NS(=O)(=O)Oc1ccc2c(c1)CN(C(=O)c1ccc(CN(Cc3ccccn3)Cc3ccco3)cc1)CC2 | – | – | – | – | – | Toxic | –
15 | – | COc1ccc(CN(Cc2ccc(C(=O)N3CCc4ccc(OS(N)(=O)=O)cc4C3)cc2)Cc2ccccn2)cc1 | – | – | – | – | – | Toxic | –
16 | – | O=C(c1ccc(CN(Cc2ccc(Br)cc2)Cc2ccco2)cc1)N1CCc2ccc(O)cc2C1 | 109.4% | 106.3% | 59.2% | – | – | – | –
17 | – | O=C(c1ccc(CN(CCCn2ccnc2)Cc2ccccn2)cc1)N1CCc2ccc(O)cc2C1 | 112.9% | 102.8% | 39.2% | – | – | – | –
18 | – | O=C(c1ccc(OCCN2CCCCC2)cc1)c1c(-c2ccc(O)cc2)sc2cc(O)ccc12 [RALOXIFENE] | – | – | – | Toxic | – | Toxic | –
